Calls of active or inactive are those of the source.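 Rule for the calls: active = fitted curve reaching 35% inhibition at both 405 and 600 nm absorbance, in duplicate, within twice the top valid dose; inactive = the rest, including signal rising instead of falling.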
test system: P. aeruginosa + EDDHA, pyoverdine absorbance 405 nm, 24-30 h; assay: P. aeruginosa growth delay under iron chelation, dose response, absorbance 405 nm, dry powder, set 2 (AID 624011); settings: not given
Procedure, shortened: (§1)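 Assay system: P. aeruginosa ATCC 15692 cells | Quantity: Bacterial inoculum at final OD600 of 0.0000005 | Buffer or medium: Succinate-based M9 minimal medium, pH 7.0 | Compound dosing: 3-fold dilution series, 10 mM stock | Timing: Bacterial growth with compound 24-30 h at 37 °C, humidified | Signal: Absorbance at 405 nm reflecting pyoverdine production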

| Structure (SMILES) | AC35 |
| --- | --- |
| N#CC(c1ccc(Cl)cc1)c1ncccc1Cl (configuration not stated) | 33.6 µM |
| N#CC(c1ccc(Cl)cc1)c1cccc(C(F)(F)F)n1 (configuration not stated) | 7.35 µM |
| N#CC(c1ccc(Cl)cc1)c1cccc(Cl)n1 (configuration not stated) | 18 µM |
| N#CC(c1ccc(F)cc1)c1cccc(C(F)(F)F)n1 (configuration not stated) | 17.6 µM |
| COc1cccc(C(C#N)c2ccc(F)cc2)n1 (configuration not stated) | > 50 µM (inactive) |
| N#CC(c1cccc(Cl)n1)c1ccc(Cl)cc1F (configuration not stated) | 19.6 µM |
| N#CC(c1cccc(C(F)(F)F)n1)c1ccc(Cl)cc1F (configuration not stated) | 26.2 µM |

test system: not listed separately; assay: as above; settings: P. aeruginosa + EDDHA, pyoverdine absorbance 405 nm, 24-30 h; at 50 µM (top of the series)
Procedure, shortened: as §1

| Structure (SMILES) | activity change, negative = inhibition |
| --- | --- |
| N#CC(c1cccc(Cl)n1)c1ccccc1OC(F)(F)F (configuration not stated) | -13.5% (inactive) |
| CCCC(C#N)c1ccc(Cl)cc1 (configuration not stated) | 1.22% (inactive) |
| Cc1ccc(C(C#N)c2ccc(Cl)cc2)nc1 (configuration not stated) | -6.12% (inactive) |
| N#CC(c1ccc(C(F)(F)F)cc1)c1cccc(Cl)n1 (configuration not stated) | -7.8% (inactive) |
| CCCCC(C#N)c1ccccc1OC(F)(F)F (configuration not stated) | 1.13% (inactive) |
| N#CC(c1ccc(C(F)(F)F)cc1)c1ccc(C(F)(F)F)c(Cl)n1 (configuration not stated) | 0.565% (inactive) |
| N#CC(c1cccc(C(F)(F)F)n1)c1ccccc1OC(F)(F)F (configuration not stated) | -5.85% (inactive) |
| N#CC(c1ccc(C(F)(F)F)c(Cl)n1)c1ccc(Cl)cc1Cl (configuration not stated) | 5.25% (inactive) |
| N#Cc1cccc(C(C#N)c2ccccc2OC(F)(F)F)n1 (configuration not stated) | 4.18% (inactive) |
| CCCCC(C#N)c1ccc(F)cc1 (configuration not stated) | -8.06% (inactive) |
| N#Cc1cccc(C(C#N)c2ccc(Cl)cc2Cl)n1 (configuration not stated) | -7.16% (inactive) |
| CC(C#N)(c1ccc(Cl)cc1)c1ccc(C(F)(F)F)cn1 (configuration not stated) | -3.64% (inactive) |
| N#Cc1ccc(C(C#N)c2ccc(Cl)cc2Cl)nc1 (configuration not stated) | 3.9% (inactive) |
| N#CC(c1ccc(Cl)cc1)c1ccc(C(F)(F)F)cn1 (configuration not stated) | 5.88% (inactive) |
| N#CC(c1ccc(Cl)cc1Cl)c1ncccc1Cl (configuration not stated) | 5.69% (inactive) |
| CCCCC(C#N)c1ccc(Cl)cc1 (configuration not stated) | -0.942% (inactive) |
| CCCCC(C#N)c1ccc(Cl)cc1Cl (configuration not stated) | 4.33% (inactive) |
| N#CC(c1cccc(Cl)n1)c1ccc(Cl)cc1Cl (configuration not stated) | -12.6% (inactive) |
| CC(C)CC(C#N)c1ccc(Cl)cc1 (configuration not stated) | 1.37% (inactive) |
| N#CC(c1ccc(C(F)(F)F)cc1)c1cccc(C(F)(F)F)n1 (configuration not stated) | 0.339% (inactive) |
| N#CC(c1ccc(C(F)(F)F)c(Cl)n1)c1ccccc1OC(F)(F)F (configuration not stated) | 2.22% (inactive) |
| CCCCC(C#N)c1ccc(C(F)(F)F)cc1 (configuration not stated) | -7.42% (inactive) |
| N#CC(c1ccc(C(F)(F)F)c(Cl)n1)c1ccc(Cl)cc1F (configuration not stated) | -8.56% (inactive) |
| N#CC(c1ccc(Cl)cc1)c1ccc(C(F)(F)F)c(Cl)n1 (configuration not stated) | 1.79% (inactive) |
| CCCCC(C#N)c1ccc(Cl)cc1F (configuration not stated) | -9.53% (inactive) |
| Cc1ccc(C(C#N)c2ccccc2OC(F)(F)F)nc1C#N (configuration not stated) | 1.92% (inactive) |
| N#Cc1cccc(C(C#N)c2ccc(Cl)cc2)n1 (configuration not stated) | -11.7% (inactive) |
| N#CC(CC1CC1)c1ccc(Cl)cc1 (configuration not stated) | -6.92% (inactive) |
| N#Cc1ccc(C(C#N)c2ccc(Cl)cc2)nc1 (configuration not stated) | -6.67% (inactive) |
| Cc1ccc(C(C#N)c2ccc(Cl)cc2)nc1C#N (configuration not stated) | -8.79% (inactive) |

— PubChem BioAssay AID624011 (Broad Institute, 2012)
